This note sets out measurements from ChEMBL document CHEMBL3045276, “Synthesis and biological activity of some novel trifluoromethyl-substituted 1,2,4-triazole and bis(1,2,4-triazole) Mannich bases containing piperazine rings” (2010).

Common to all, as to format: functional
For test [1], the system named is Echinochloa crus-galli. Briefly: Herbicidal activity against Echinochloa crus-galli (barnyard grass) assessed as inhibition of seedling growth at 100 ug/mL at 28 degC. The method, boiled down: (§1)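 Ten barnyardgrass seeds placed in cup over glass beads and filter paper holding 5 mL aqueous test solution (emulsified if needed); germinated 65 h at 28 ± 1 °C under light. Mean above-ground seedling height per cup measured; inhibition percentage derived.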

Test [2] deals with Brassica rapa subsp. oleifera. Briefly: Herbicidal activity against Brassica rapa subsp. oleifera assessed as inhibition of root growth at 10 ug/mL at 28 degC. In outline:
(§2)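 Rape seeds soaked 4 h in distilled water, then 15 per 6 cm dish on filter paper wetted with 2 mL aqueous test solution (emulsified if needed); germinated 65 h at 28 ± 1 °C in darkness. Mean length of 10 roots per dish measured; percentage inhibition calculated against distilled-water check.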

For test [3], the system named is Brassica rapa subsp. oleifera. Briefly: Herbicidal activity against Brassica rapa subsp. oleifera assessed as inhibition of root growth at 100 ug/mL at 28 degC. In outline: as §2
Test [4] has as its system Sclerotinia sclerotiorum. In words: Fungicidal activity against Sclerotinia sclerotiorum in cucumber plant two seed leaves stage assessed as control efficacy from disease indices at 500 ug/mL at 18 to 30 degC and above 80%RH relative to control. As to conditions: read-out: GI. The method, boiled down:
(§3)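 Cucumber seeds germinated (soaked 2 h in water at 50 °C, kept moist 24 h at 28 °C) and grown in 1:1 vermiculite/peat; two-seed-leaf plants sprayed at 500 μg/mL, then inoculated 2 h later by spraying conidial (C. cassiicola, A. citrullina, P. cubensis), bacterial (P. syringae) or mycelial (S. sclerotiorum) suspension. Held 18-30 °C, >80% RH; four repeats; control efficacy = (CK−PT)/CK×100 from disease indices once untreated plants fully symptomatic.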

Test [5] deals with Pseudoperonospora cubensis. Briefly: Fungicidal activity against Pseudoperonospora cubensis in cucumber plant two seed leaves stage assessed as control efficacy from disease indices at 500 ug/mL at 18 to 30 degC and above 80%RH relative to control. The note with it: read-out: GI. In outline:
as §3

In test [6] the test system is Ascochyta. In words: Fungicidal activity against Ascochyta […] in cucumber plant two seed leaves stage assessed as control efficacy from disease indices at 500 ug/mL at 18 to 30 degC and above 80%RH relative to control. As to conditions: read-out: GI. The method, boiled down:
as §3

For test [7], the system named is Pseudomonas amygdali pv. lachrymans. In words: Fungicidal activity against Pseudomonas syringae pv. lachrymans in cucumber plant two seed leaves stage assessed as control efficacy from disease indices at 500 ug/mL at 18 to 30 degC and above 80%RH relative to control. As to conditions: read-out: GI. The method, boiled down: as §3
The test system of test [8] is Corynespora cassiicola. In words: Fungicidal activity against Corynespora cassiicola in cucumber plant two seed leaves stage assessed as control efficacy from disease indices at 500 ug/mL at 18 to 30 degC and above 80%RH relative to control. The note with it: read-out: GI. The method, boiled down: as §3
The test system of test [9] is Echinochloa crus-galli. Briefly: Herbicidal activity against Echinochloa crus-galli (barnyard grass) assessed as inhibition of seedling growth at 10 ug/mL at 28 degC. In outline: as §1

As a reminder, the inhibition is the share of the control response that was lost under treatment.

For `COc1ccc(/C=N/n2c(C(F)(F)F)nn(CN3CCN(Cn4nc(C(F)(F)F)n(/N=C/c5ccc(OC)cc5)c4=S)CC3)c2=S)cc1`, the inhibition at 100 µg/mL amounted to 25.5% in test [1] and 29.5% in test [3]. Further, the values for the inhibition at 10 µg/mL in test [2] and in test [9] were 0% and 5.5%, respectively. The inhibition of growth at 500 µg/mL in [4] was found to be 62%; in test [5], 84.5%; in test [6] it was 89.7%; in test [7], 55.6%; in [8] it was 44.1%.
Regarding `COc1ccc(C(=CC(=O)N2CCOCC2)c2ccc(Cl)cc2)cc1OC` [DIMETHOMORPH], the inhibition of growth at 500 µg/mL in test [4] was 98.4%; in [5], 83.8%; in test [6] it was 98.4%; in [7] it was 14%; in test [8], 95.3%.
`Cc1ccnc(N2CCN(Cn3nc(C(F)(F)F)n(/N=C/c4ccccc4)c3=S)CC2)n1`: the inhibition at 100 µg/mL turned out to be 15.3% in test [1] and 12.5% in test [3]. The inhibition at 10 µg/mL in test [2] was determined as 0%; in [9], 8.7%. The inhibition of growth at 500 µg/mL in test [4] was 36.8%; in test [5], 78.6%; in test [6], 62.4%; in test [7], 20.4%; in test [8] it was 49.2%.
In the case of `COc1ccc(/C=N/n2c(C(F)(F)F)nn(CN3CCN(c4nc(C)cc(C)n4)CC3)c2=S)cc1`, the inhibition at 100 µg/mL in [1] worked out at 29.5%; in test [3], 67.7%. The inhibition at 10 µg/mL is 30.6% in test [2] and 0% in test [9]. Further, the inhibition of growth at 500 µg/mL amounted to 62.6% in test [4]; 87.3% in test [5]; 87.6% in test [6]; 50.3% in test [7]; 83.7% in test [8].
Take `Fc1ccccc1/C=N/n1c(C(F)(F)F)nn(CN2CCN(Cn3nc(C(F)(F)F)n(/N=C/c4ccccc4F)c3=S)CC2)c1=S`: the results for the inhibition at 100 µg/mL in [1] and in test [3] were 26.6% and 4.3%, respectively. The inhibition at 10 µg/mL in [2] worked out at 0%; in test [9] it was 10.7%. Moreover, the inhibition of growth at 500 µg/mL in test [4] amounted to 25.9%; in [5], 79.9%; in test [6], 86.5%; in test [7], 6.8%; in test [8], 84.7%.
For `Cc1ccnc(N2CCN(Cn3nc(C(F)(F)F)n(/N=C/c4ccccc4[N+](=O)[O-])c3=S)CC2)n1`, the inhibition at 100 µg/mL in test [1] came out at 33.9%; in [3], 0%. Besides, the inhibition at 10 µg/mL in test [2] came out at 0%; in test [9], 11.5%. In addition, the inhibition of growth at 500 µg/mL was found to be 32.8% in test [4]; 76.8% in [5]; 44.3% in [6]; 44.5% in test [7]; 73.8% in test [8].
Regarding `Fc1ccccc1/C=N/n1c(C(F)(F)F)nn(CN2CCN(c3ncccn3)CC2)c1=S`, the inhibition at 100 µg/mL in test [1] worked out at 15.3%; in test [3], 74.5%. Moreover, the values for the inhibition at 10 µg/mL in test [2] and in [9] were 70.8% and 9.9%, respectively. The inhibition of growth at 500 µg/mL in test [4] was determined as 47.3%; in [5] it was 64.9%; in test [6], 61.3%; in [7] it was 45.4%; in test [8], 40.3%.
As for `COc1ccc(/C=N/n2c(C(F)(F)F)nn(CN3CCN(c4ncccn4)CC3)c2=S)cc1`, the inhibition at 100 µg/mL in [1] came to 18.6%; in test [3], 78.8%. The inhibition at 10 µg/mL in test [2] came out at 53.5%; in test [9], 0%. Moreover, the inhibition of growth at 500 µg/mL in test [4] was determined as 75.3%; in [5], 79.5%; in [6] it was 73.4%; in [7] it was 68.1%; in test [8], 73.4%.
Take `COc1nc(C)nc(NC(=O)NS(=O)(=O)c2ccccc2Cl)n1` [CHLORSULFURON]: the inhibition at 100 µg/mL in [1] was 29.9%; in test [3], 80.4%. In addition, the inhibition at 10 µg/mL in test [2] was determined as 76%; in test [9] it was 8.2%.
On to `Cc1cc(C)nc(N2CCN(Cn3nc(C(F)(F)F)n(/N=C/c4ccc(Cl)cc4)c3=S)CC2)n1`, for which the inhibition at 100 µg/mL in test [1] was 36.6%; in [3], 88.5%. Also, the results for the inhibition at 10 µg/mL in [2] and in test [9] were 9.5% and 12.3%, respectively. The inhibition of growth at 500 µg/mL in test [4] was determined as 38%; in test [5], 91.6%; in [6], 62.8%; in [7], 61.5%; in test [8], 94.4%.
Regarding `COC(=O)NC(=S)Nc1ccccc1NC(=S)NC(=O)OC` [THIOPHANATE METHYL], the inhibition of growth at 500 µg/mL was found to be 83.4% in [4]; 68.7% in [5]; 100% in test [6]; 54.2% in test [7]; 78.8% in [8].
In the case of `CC(C)NC(=O)N1CC(=O)N(c2cc(Cl)cc(Cl)c2)C1=O` [IPRODIONE], the inhibition of growth at 500 µg/mL in test [4] is 97.8%; in test [5], 55.9%; in [6], 98.4%; in [7], 38.5%; in test [8], 53.5%.
Consider `Cc1ccnc(N2CCN(Cn3nc(C(F)(F)F)n(/N=C/c4ccccc4F)c3=S)CC2)n1`, for which the inhibition at 100 µg/mL in test [1] was found to be 8%; in test [3], 24.4%. Moreover, the inhibition at 10 µg/mL in [2] and in test [9] was 0% in each case. For the same compound, the inhibition of growth at 500 µg/mL in test [4] was 52.2%; in test [5], 75.5%; in [6], 57.8%; in test [7], 62.3%; in [8], -5.3%.
As to `Cc1cc(C)nc(N2CCN(Cn3nc(C(F)(F)F)n(/N=C/c4ccc(C)c(C)c4)c3=S)CC2)n1`, the inhibition at 100 µg/mL in test [1] was determined as 8.7%; in [3], 20.5%. The inhibition at 10 µg/mL was found to be 6% in test [2] and 0% in test [9]. The inhibition of growth at 500 µg/mL in test [4] amounted to 48.9%; in test [5], 67.8%; in test [6], 82.9%; in test [7], 59.5%; in test [8] it was 85.9%.
For the compound `Cc1ccc(/C=N/n2c(C(F)(F)F)nn(CN3CCN(Cn4nc(C(F)(F)F)n(/N=C/c5ccc(C)c(C)c5)c4=S)CC3)c2=S)cc1C`, the results for the inhibition at 100 µg/mL in [1] and in test [3] were 28% and 27.4%, respectively. The results for the inhibition at 10 µg/mL in test [2] and in test [9] were 0% and 1.5%, respectively. Also, the inhibition of growth at 500 µg/mL was 32.7% in test [4]; 78.7% in test [5]; 26% in test [6]; 36.7% in [7]; 67.4% in [8].
